Measured values taken from ChEMBL document CHEMBL1135624, “Parallel synthesis of potent, pyrazole-based inhibitors of Helicobacter pylori dihydroorotate dehydrogenase” (J Med Chem, 2002).
≈ marks a conversion by molar mass, not a printed value.

Legend:
[1] = biological target: Dihydroorotate dehydrogenase (quinone), mitochondrial (Homo sapiens, UniProt Q02127); assay: Inhibition of human dihydroorotate dehydrogenase (DHODase)
Helicobacter pylori [2] = assay: Minimum Inhibitory concentration against Helicobacter pylori; assay type: functional
How it was run: (§1)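 Whole-cell antimicrobial MIC against a reference American Type Culture Collection *H. pylori* strain, reported in μg/mL.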

[3] = Minimum inhibitory concentration measured against wild type.; assay type: functional; settings: Helicobacter pylori; how it was run: as §1
Helicobacter pylori [4] = assay: Minimum inhibitory concentration measured against compound 1 resistant Helicobacter pylori isolate; assay type: functional
How it was run: (§2)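 Spontaneously resistant H. pylori mutants were isolated by plating cells on the selecting pyrazole, with the same method for each of the two selecting agents. Each resistant isolate was then tested for MIC against the pyrazole not used to select it, as a cross-resistance check.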

Helicobacter pylori [5] = assay: Minimum inhibitory concentration measured against compound 13 resistant Helicobacter pylori isolate; assay type: functional; how it was run: as §2

Chain of Dihydroorotate dehydrogenase (quinone), mitochondrial (Q02127 whole entry): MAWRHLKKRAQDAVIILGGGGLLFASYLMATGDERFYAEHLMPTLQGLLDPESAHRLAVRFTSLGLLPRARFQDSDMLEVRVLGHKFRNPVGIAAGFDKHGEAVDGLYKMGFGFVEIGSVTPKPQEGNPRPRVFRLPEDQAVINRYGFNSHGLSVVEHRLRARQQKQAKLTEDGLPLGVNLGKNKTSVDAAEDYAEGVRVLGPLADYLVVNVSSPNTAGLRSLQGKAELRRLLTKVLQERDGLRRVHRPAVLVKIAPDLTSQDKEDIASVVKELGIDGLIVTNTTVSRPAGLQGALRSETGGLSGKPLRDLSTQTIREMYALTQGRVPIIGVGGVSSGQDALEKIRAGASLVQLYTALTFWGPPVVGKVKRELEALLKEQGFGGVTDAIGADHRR

With `CC(C)CNC(=O)c1cc(C(=O)NCc2ccccc2)nn1-c1ccc(Cl)cc1` the Ki [1] was greater than 50 µM and the MIC (Helicobacter pylori [2]) was greater than 64 µg/mL.
For `COc1ccc(-n2nc(C(=O)Nc3ccc(C(=O)N4CCCC4)cc3)cc2C(=O)NCc2ccccc2)cc1`, the MIC (Helicobacter pylori [2]) was greater than 32 µg/mL.
`O=C(NCc1cccnc1)c1cc(C(=O)Nc2ccc(N3CCCCC3)cc2)n(-c2ccc(Cl)cc2)n1` showed a Ki [1] greater than 50 µM and an MIC (Helicobacter pylori [2]) of 2 µg/mL (≈ 3.88 µM).
`COc1ccc(-n2nc(C(=O)NCC(C)C)cc2C(=O)Nc2ccc(C(=O)N3CCCC3)cc2)cc1` showed a Ki [1] greater than 50 µM and an MIC (Helicobacter pylori [2]) of 64 µg/mL (≈ 131 µM).
Compound `COc1ccc(-n2nc(C(=O)NCc3cccnc3)cc2C(=O)Nc2ccccc2)cc1` has a Ki [1] greater than 50 µM, an MIC [3] of 0.5 µg/mL (≈ 1.17 µM) and an MIC (Helicobacter pylori [4]) of 32 µg/mL (≈ 74.9 µM). For the same compound, the MIC (Helicobacter pylori [5]) was 24 µg/mL (≈ 56.1 µM) and the MIC (Helicobacter pylori [2]) was 0.5 µg/mL (≈ 1.17 µM).
With `O=C(NCc1ccccc1)c1cc(C(=O)Nc2ccccc2)n(-c2ccc(Cl)cc2)n1` the Ki [1] was 50 µM and the MIC (Helicobacter pylori [2]) was 0.125 µg/mL (≈ 0.29 µM).
`Cc1ccc(CNC(=O)c2cc(C(=O)Nc3ccccc3)n(-c3ccc(Cl)cc3)n2)cc1` gave a Ki [1] greater than 50 µM and an MIC (Helicobacter pylori [2]) of 32 µg/mL (≈ 71.9 µM).
`COc1ccc(-n2nc(C(=O)NC(c3ccccc3)c3ccccc3)cc2C(=O)NCc2ccccc2)cc1` showed a Ki [1] greater than 50 µM and an MIC (Helicobacter pylori [2]) greater than 32 µg/mL.
`O=C(NCc1cccnc1)c1cc(C(=O)Nc2ccccc2)n(-c2ccc(Cl)cc2)n1` showed a Ki [1] greater than 50 µM and an MIC (Helicobacter pylori [2]) of 0.25 µg/mL (≈ 0.579 µM).
Work on `NC(=O)c1ccc(NC(=O)c2cc(C(=O)NCc3ccccc3)nn2-c2ccc(Cl)cc2)cc1` yielded a Ki [1] greater than 50 µM and an MIC (Helicobacter pylori [2]) of 8 µg/mL (≈ 16.9 µM).
Compound `COc1ccc(-n2nc(C(=O)NCc3ccccc3)cc2C(=O)Nc2ccc(C(=O)N3CCCC3)cc2)cc1` has a Ki [1] greater than 50 µM, an MIC [3] of 3 µg/mL (≈ 5.73 µM) and an MIC (Helicobacter pylori [4]) greater than 64 µg/mL. For the same compound, the MIC (Helicobacter pylori [5]) was greater than 64 µg/mL and the MIC (Helicobacter pylori [2]) was 3 µg/mL (≈ 5.73 µM).
With `COc1ccc(-n2nc(C(=O)NCC3CCCO3)cc2C(=O)Nc2ccc(C(=O)N3CCCC3)cc2)cc1` (centres undefined) the Ki [1] was greater than 50 µM and the MIC (Helicobacter pylori [2]) was greater than 32 µg/mL.
